Test results: ChEMBL document CHEMBL1131261, “Synthesis and antitumor activity of ring A- and F-modified hexacyclic camptothecin analogues” (J Med Chem, 1998)
In brackets after ≈: the same amount, converted by molar mass.

How the values were obtained:
QG-56 = assay: In vitro antitumor activity against QG-56 (human lung cancer) cells.; format: functional, cell-based
Procedure, shortened: (§1)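 MTT assay of cell growth after 3 days of incubation. IC50 is the dose that inhibits growth of 50% of the cultivated cells, given in ng/mL.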

[1] = target: T1, DNA topoisomerase 1 (Homo sapiens) (UniProt P11387); assay: Inhibition of topoisomerase-1 compared to SN-38.
T1 sequence (whole entry): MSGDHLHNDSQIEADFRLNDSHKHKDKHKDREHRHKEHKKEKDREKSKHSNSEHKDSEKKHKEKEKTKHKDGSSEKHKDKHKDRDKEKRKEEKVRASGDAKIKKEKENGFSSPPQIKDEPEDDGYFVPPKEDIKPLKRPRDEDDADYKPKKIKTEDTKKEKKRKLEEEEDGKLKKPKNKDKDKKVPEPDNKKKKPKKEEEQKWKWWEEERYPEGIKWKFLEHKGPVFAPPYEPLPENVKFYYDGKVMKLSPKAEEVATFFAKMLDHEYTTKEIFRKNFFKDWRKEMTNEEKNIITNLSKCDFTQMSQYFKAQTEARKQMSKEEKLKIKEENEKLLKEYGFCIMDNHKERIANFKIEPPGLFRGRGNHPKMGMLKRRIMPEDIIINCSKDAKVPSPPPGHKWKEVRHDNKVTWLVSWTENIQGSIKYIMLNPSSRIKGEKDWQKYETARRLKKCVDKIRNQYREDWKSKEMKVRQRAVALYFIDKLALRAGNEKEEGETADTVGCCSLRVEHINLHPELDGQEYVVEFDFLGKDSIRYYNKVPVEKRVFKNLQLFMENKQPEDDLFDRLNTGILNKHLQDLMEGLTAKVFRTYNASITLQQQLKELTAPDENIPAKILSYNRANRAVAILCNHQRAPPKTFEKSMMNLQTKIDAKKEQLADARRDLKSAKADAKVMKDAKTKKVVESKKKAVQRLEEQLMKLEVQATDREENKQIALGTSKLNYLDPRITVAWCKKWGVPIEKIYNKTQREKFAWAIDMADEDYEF
Procedure, shortened: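 DNA relaxation assay with topoisomerase I. IC50 is the concentration that inhibits 50% of the conversion of supercoiled DNA to its relaxed form. Values are given as the ratio of the test IC50 to the IC50 of SN-38.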

HOC-21 cell line = assay: In vitro antitumor activity against HOC-21 (human ovarian cancer) cells.; format: functional, cell-based; procedure, shortened: as §1
P388 = assay: In vitro antitumor activity against P388 (murine leukemia) cells.; format: functional, cell-based; conditions: Mus musculus

`CC[C@@]1(O)C(=O)OCc2c1cc1n(c2=O)Cc2c-1nc1cc(F)c(C)c3c1c2CCC3` showed an IC50 (QG-56) of 0.17 ng/mL (≈ 0.000404 µM), a Ratio [1] of 0.51 and an IC50 (HOC-21 cell line) of 2.06 ng/mL (≈ 0.0049 µM). For the same molecule, the IC50 (P388) was 0.22 ng/mL (≈ 0.000523 µM).
With `CC[C@@]1(O)C(=O)OCc2c1cc1n(c2=O)Cc2c-1nc1ccc(OC)c3c1c2CCN3` the IC50 (QG-56) was 10.6 ng/mL (≈ 0.0253 µM), the IC50 (HOC-21 cell line) was 106 ng/mL (≈ 0.254 µM) and the IC50 (P388) was 10.7 ng/mL (≈ 0.0255 µM).
In the case of `CC[C@@]1(O)C(=O)OCc2c1cc1n(c2=O)Cc2c-1nc1cc(O)cc3c1c2CCC3`, the IC50 (QG-56) is reported as 4.7 ng/mL (≈ 0.0116 µM), the Ratio [1] is reported as 0.17 and the IC50 (HOC-21 cell line) is reported as 20.6 ng/mL (≈ 0.0509 µM). It also gave an IC50 (P388) of 0.99 ng/mL (≈ 0.00245 µM).
With `CC[C@@]1(O)C(=O)OCc2c1cc1n(c2=O)Cc2c-1nc1cc(F)c(F)c3c1c2CCC3` the IC50 (QG-56) was 0.38 ng/mL (≈ 0.000895 µM), the Ratio [1] was 0.7 and the IC50 (HOC-21 cell line) was 10.9 ng/mL (≈ 0.0257 µM). For the same molecule, the IC50 (P388) was 0.48 ng/mL (≈ 0.00113 µM).
Work on `CC[C@@]1(O)C(=O)OCc2c1cc1n(c2=O)Cc2c-1nc1cccc3c1c2CCC3` yielded an IC50 (QG-56) of 1.63 ng/mL (≈ 0.0042 µM), a Ratio [1] of 4 and an IC50 (HOC-21 cell line) of 92.9 ng/mL (≈ 0.239 µM). It also gave an IC50 (P388) of 5.23 ng/mL (≈ 0.0135 µM).
Molecule `CC[C@@]1(O)C(=O)OCc2c1cc1n(c2=O)Cc2c-1nc1cc(F)cc3c1c2CCC3` has an IC50 (QG-56) of 0.16 ng/mL (≈ 0.000394 µM), a Ratio [1] of 0.24 and an IC50 (HOC-21 cell line) of 3.39 ng/mL (≈ 0.00834 µM). It also gave an IC50 (P388) of 0.26 ng/mL (≈ 0.00064 µM).
In the case of `CC[C@@]1(O)C(=O)OCc2c1cc1n(c2=O)Cc2c-1nc1ccc(O)c3c1c2CCS3`, the IC50 (QG-56) is reported as 3.68 ng/mL (≈ 0.00871 µM), the Ratio [1] is reported as 1.6 and the IC50 (HOC-21 cell line) is reported as 153 ng/mL (≈ 0.361 µM). For the same molecule, the IC50 (P388) was 8.63 ng/mL (≈ 0.0204 µM).
In the case of `CC[C@@]1(O)C(=O)OCc2c1cc1n(c2=O)Cc2c-1nc1cc(OC)cc3c1c2CCC3`, the IC50 (QG-56) is reported as 1.32 ng/mL (≈ 0.00315 µM), the Ratio [1] is reported as 0.7 and the IC50 (HOC-21 cell line) is reported as 17.4 ng/mL (≈ 0.0416 µM). It also gave an IC50 (P388) of 1.01 ng/mL (≈ 0.00241 µM).
`CCc1c2c(nc3ccc(O)cc13)-c1cc3c(c(=O)n1C2)COC(=O)[C@]3(O)CC` [7-ETHYL-10-HYDROXYCAMPTOTHECIN] was tested, and the IC50 (QG-56) was 0.9 ng/mL (≈ 0.00229 µM), the Ratio [1] was 1 and the IC50 (HOC-21 cell line) was 41.2 ng/mL (≈ 0.105 µM). For the same molecule, the IC50 (P388) was 1.44 ng/mL (≈ 0.00367 µM).
`CC[C@@]1(O)C(=O)OCc2c1cc1n(c2=O)Cc2c-1nc1ccc(OC)c3c1c2CCS3` showed an IC50 (QG-56) of 3.27 ng/mL (≈ 0.00749 µM), an IC50 (HOC-21 cell line) of 80.2 ng/mL (≈ 0.184 µM) and an IC50 (P388) of 6.49 ng/mL (≈ 0.0149 µM).
Work on `CC[C@@]1(O)C(=O)OCc2c1cc1n(c2=O)Cc2c-1nc1cccc3c1c2CCS3` yielded an IC50 (QG-56) of 1.71 ng/mL (≈ 0.00421 µM), an IC50 (HOC-21 cell line) of 33 ng/mL (≈ 0.0812 µM) and an IC50 (P388) of 3.04 ng/mL (≈ 0.00748 µM).
In the case of `CC[C@@]1(O)C(=O)OCc2c1cc1n(c2=O)Cc2c-1nc1cc(Cl)cc3c1c2CCC3`, the IC50 (QG-56) is reported as 0.53 ng/mL (≈ 0.00125 µM), the Ratio [1] is reported as 0.23 and the IC50 (HOC-21 cell line) is reported as 14 ng/mL (≈ 0.0331 µM). For the same molecule, the IC50 (P388) was 0.73 ng/mL (≈ 0.00173 µM).
Molecule `CC[C@@]1(O)C(=O)OCc2c1cc1n(c2=O)Cc2c-1nc1ccc(O)c3c1c2CCC3` has a Ratio [1] of 0.47.
`CC[C@@]1(O)C(=O)OCc2c1cc1n(c2=O)Cc2c-1nc1cc(F)c(F)c3c1c2CCC3O` (some centres not stated) was tested, and the IC50 (QG-56) was 2.62 ng/mL (≈ 0.00595 µM), the Ratio [1] was 1.2 and the IC50 (HOC-21 cell line) was 68.9 ng/mL (≈ 0.156 µM). It also gave an IC50 (P388) of 3.17 ng/mL (≈ 0.0072 µM).
In the case of `CC[C@@]1(O)C(=O)OCc2c1cc1n(c2=O)Cc2c-1nc1ccc(N)c3c1c2CCC3`, the IC50 (QG-56) is reported as 1.38 ng/mL (≈ 0.00342 µM), the Ratio [1] is reported as 1.4 and the IC50 (HOC-21 cell line) is reported as 35.9 ng/mL (≈ 0.089 µM).
`CC[C@@]1(O)C(=O)OCc2c1cc1n(c2=O)Cc2c-1nc1ccc(N)c3c1c2CCS3` gave an IC50 (QG-56) of 0.4 ng/mL (≈ 0.000949 µM), a Ratio [1] of 0.9 and an IC50 (HOC-21 cell line) of 8.37 ng/mL (≈ 0.0199 µM). For the same molecule, the IC50 (P388) was 1.08 ng/mL (≈ 0.00256 µM).
`CC[C@@]1(O)C(=O)OCc2c1cc1n(c2=O)Cc2c-1nc1cc(C)cc3c1c2CCC3` gave an IC50 (QG-56) of 10.3 ng/mL (≈ 0.0256 µM), a Ratio [1] of 3.6 and an IC50 (HOC-21 cell line) of 101 ng/mL (≈ 0.251 µM). The IC50 (P388) was 5.05 ng/mL (≈ 0.0125 µM).
In the case of `CC[C@@]1(O)C(=O)OCc2c1cc1n(c2=O)Cc2c-1nc1cc(N)c(O)c3c1c2CCC3`, the IC50 (QG-56) is reported as 11.6 ng/mL (≈ 0.0277 µM), the Ratio [1] is reported as 2.6 and the IC50 (HOC-21 cell line) is reported as > 500 ng/mL. The IC50 (P388) was > 62.5 ng/mL.
Work on `CC[C@@]1(O)C(=O)OCc2c1cc1n(c2=O)Cc2cc3ccccc3nc2-1` yielded a Ratio [1] of 0.39.
`CC[C@@]1(O)C(=O)OCc2c1cc1n(c2=O)Cc2c-1nc1ccc(N)c3c1c2CCO3` was tested, and the IC50 (QG-56) was 0.71 ng/mL (≈ 0.00175 µM), the Ratio [1] was 1.2 and the IC50 (HOC-21 cell line) was 57.7 ng/mL (≈ 0.142 µM). It also gave an IC50 (P388) of 2.6 ng/mL (≈ 0.00641 µM).
`CC[C@@]1(O)C(=O)OCc2c1cc1n(c2=O)Cc2c-1nc1ccc(C#N)c3c1c2CCC3` was tested, and the IC50 (QG-56) was 4.21 ng/mL (≈ 0.0102 µM), the Ratio [1] was 3.9 and the IC50 (HOC-21 cell line) was 73.5 ng/mL (≈ 0.178 µM). The IC50 (P388) was 8.14 ng/mL (≈ 0.0197 µM).
`CC[C@@]1(O)C(=O)OCc2c1cc1n(c2=O)Cc2c-1nc1ccc(OC)c3c1c2CCN3C(C)=O` was tested, and the IC50 (QG-56) was 29.8 ng/mL (≈ 0.0646 µM), the IC50 (HOC-21 cell line) was > 500 ng/mL and the IC50 (P388) was > 62.5 ng/mL.
